# Where “and” joins values, the source holds several entries; their conditions need not be identical. Equal values may be shown once. Calls of active or inactive are those of the source.
# Tests used:
# [1] = system: Lewis lung carcinoma cell line; assay: Optimal dose administered intraperitoneally to mice infected with Lewis lung carcinoma cells(LL) in vivo; assay type: functional, Mus musculus
# [2] = system: poly[d(A-T)] and poly[d(G-C)]; assay: Binding constant for poly[d(A-T)] and poly[d(G-C)] by ethidium bromide displacement
# P388 [3] = assay: The percentage increase in lifespan of compound with P388 tumor bearing controls when treated at optimal dose; assay type: functional, Mus musculus
# Procedure, shortened: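 P388 leukemia: 10^6 cells inoculated intraperitoneally. ILSmax is the percentage lifespan increase over tumor-bearing controls at the optimal dose (mg/kg per day). Groups of six; long-term survivors counted at 50 days; values above 20% considered significant.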
# L1210 = assay: Inhibition of growth of murine leukemia (L1210) cells.; assay type: functional, cell-based; conditions: Mus musculus
# Procedure, shortened: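 Murine leukemia L1210 cells grown in culture with drug for 40 h; IC50 taken as the concentration (nM) giving 50% growth inhibition.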
# P388 [4] = assay: Optimal dose following i.p. administration on days 1,5 and 9 after inoculation of 10e6 P388 leukemia cells to mice.; assay type: functional, Mus musculus
# Procedure, shortened: (§1)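 Mice inoculated intraperitoneally with 10^6 P388 leukemia cells. Drug given i.p. as a solution in 0.1 mL 30% v/v ethanol/water on days 1, 5 and 9. Optimal dose in mg/kg per day. ILS is the percent increase in lifespan over untreated tumor-bearing controls at that dose; above 20% counted significant. Long-term survival judged at 50 days, groups of six.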
# [5] = system: Lewis lung carcinoma cell line; assay: OD administered intraperitoneally to mice infected with Lewis lung carcinoma cells(LL) in vivo; assay type: functional, Mus musculus
# P388 [6] = assay: The percentage increase in lifespan of compound with P388 tumor bearing controls when treated at optimal dose; Not active; assay type: functional; conditions: Mus musculus; procedure, shortened: as §1
# [7] = system: Lewis lung carcinoma cell line; assay: The percentage increase in lifespan of compound with Lewis lung carcinoma tumor bearing controls when treated at OD; Not active; assay type: functional, cell-based; conditions: Mus musculus
# P388 [8] = assay: Optimal dose administered intraperitoneally on days 1,5 and 9 after intraperitoneal inoculation of 10e6 P388 leukemia cells in vivo.; assay type: functional, Mus musculus; procedure, shortened: as §1
# [9] = system: Lewis lung carcinoma cell line; assay: Optimal dose administered intraperitoneally to mice infected with Lewis lung carcinoma cells(LL) in vivo.; assay type: functional, Mus musculus
# [10] = pKa was evaluated; assay type: physicochemical
# Procedure, shortened: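 pKa determined spectrophotometrically in aqueous solution.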
# [11] = system: Lewis lung carcinoma cell line; assay: The percentage increase in lifespan of compound with Lewis lung carcinoma tumor bearing controls when treated at OD; assay type: functional, Mus musculus
# Procedure, shortened: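 Lewis lung carcinoma: 10^6 cells inoculated intravenously. ILSmax is the percentage increase in lifespan over tumor-bearing controls at the optimal dose (mg/kg per day). Groups of six; long-term survivors counted at 60 days; values above 40% considered significant.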
SMILES,OD [1] [mg/kg/day],Log K [2],ILSmax (P388 [3]) [%],IC50 (L1210) [nM],OD (P388 [4]) [mg/kg/day],OD [5] [mg/kg/day],ILSmax (P388 [6]),ILSmax [7],ILS max (P388 [6]),OD (P388 [8]) [mg/kg/day],ILS max [7],OD [9] [mg/kg/day],pKa [10],ILSmax [11] [%]
CN(C)CCNC(=O)c1cccc2c1nc(-c1ccccn1)c1ccccc12.Cl,65,5.69 and 5.77,20,720,65,–,–,–,–,–,–,–,–,–
CN(C)CCNC(=O)c1cccc2c1nc(-c1ccc(NS(C)(=O)=O)cc1)c1ccccc12.Cl.Cl,–,6.24 and 6.36,–,350,30,20,inactive,inactive,–,–,–,–,–,–
CN(C)CCCCNC(=O)c1cccc2c1nc(-c1ccccc1)c1ccccc12.Cl.Cl,45,6.59 and 6.4,–,1060,–,–,–,inactive,inactive,65,–,–,–,–
CN(C)CCNC(=O)c1cccc2c1nc(-c1ccccc1Cl)c1ccccc12.Cl,–,6.45 and 6.6,–,2870,45,–,inactive,–,–,–,–,–,–,–
Br.Br.CN(C)CCNC(=O)c1cccc2c1nc(-c1ccc(O)cc1)c1ccccc12.Cl.Cl,65,–,–,370,65,–,–,–,inactive,–,inactive,–,–,–
CN(C)CCCNC(=O)c1cccc2c1nc(-c1ccccc1)c1ccccc12.Cl.Cl,65,6.5 and 6.11,24,1120,45,–,–,inactive,–,–,–,–,–,–
CN(C)CCCNC(=O)c1cccc2c1ncc1ccccc12.Cl.Cl,–,5.74 and 5.37,–,3590,100,–,–,–,–,–,–,–,–,–
CN(C)CCNC(=O)c1cccc2c1nc(-c1ccc(Br)cc1)c1ccccc12,–,7.04 and 6.76,–,1010,65,–,–,inactive,inactive,–,–,45,–,–
COc1ccc(-c2nc3c(C(=O)NCCN(C)C)cccc3c3ccccc23)cc1.Cl.Cl,–,–,22,500,–,–,–,inactive,–,65,–,100,–,–
CN(C)CCNC(=O)c1cccc2c1nc(-c1ccccc1)c1ccccc12,65,6.26 and 6.33,92,120,45,–,–,–,–,–,–,–,2.75,126
CN(C)CCNC(=O)c1cccc2c1nc(-c1ccc(Cl)cc1)c1ccccc12,65,6.26 and 6.24,34,410,45,–,–,inactive,–,–,–,–,2.52,–
CN(C)CCNC(=O)c1cccc2c1nc(-c1ccc(N)cc1)c1ccccc12,–,6.29 and 6.57,27,130,–,–,–,inactive,–,30,–,45,–,–
CN(C)CCNC(=O)c1cccc2c1nc(-c1ccc([N+](=O)[O-])cc1)c1ccccc12,–,6.41 and 6.54,65,540,–,–,–,inactive,–,65,–,65,–,–
CN(C)CCNC(=O)c1cccc2c1nc(-c1ccc(I)cc1)c1ccccc12.Cl.Cl,65,7.33 and 7.23,–,2240,65,–,inactive,inactive,–,–,–,–,–,–
CN(C)CCCCNC(=O)c1cccc2c1ncc1ccccc12.Cl,–,5.64 and 5.28,–,3290,–,–,–,–,–,100,–,–,–,–
CN(C)CCNC(=O)c1cccc2c1nc(-c1ccncc1)c1ccccc12.Cl.Cl,100,6.9 and 7,93,14,100,–,–,inactive,–,–,–,–,–,–
CN(C)CCNC(=O)c1cccc2c1nc(-c1cccnc1)c1ccccc12.Cl.Cl.Cl,65,6.35 and 6.21,104,13,45,–,–,–,–,–,–,–,–,93
CC(=O)Nc1ccc(-c2nc3c(C(=O)NCCN(C)C)cccc3c3ccccc23)cc1,–,6.13 and 6.31,22,54,30,–,–,inactive,–,–,–,45,–,–
CN(C)CCNC(=O)c1cccc2c1ncc1ccccc12.Cl.Cl,150,5.9 and 5.61,73,2100,100,–,–,–,–,–,–,–,2.95,117
CN(C)CCNC(=O)c1cccc2c1nc(-c1cccc(Cl)c1)c1ccccc12.Cl.Cl,100,6.41 and 6.56,88,66,65,–,–,–,–,–,–,–,–,–
CN(C)CCNC(=O)c1cccc2c1nc(-c1ccc(F)cc1)c1ccccc12.Cl.Cl,45,–,63,43,20,–,–,–,–,–,–,–,–,45
